{"source": "ChEMBL document CHEMBL1142087", "about": "(Antimicrob Agents Chemother, 2007)", "key": {"Influenza A virus [1]": {"tested_on": "Influenza A virus", "test": "Inhibition of influenza A virus (A/duck/Minnesota/1525/1981 (H5N1)) replication in MDCK cells by virus yield reduction assay", "assay_type": "functional"}, "Mus musculus [2]": {"tested_on": "Mus musculus", "test": "Effect on survival of BALB/c mouse infected with influenza A virus (A/duck/Minnesota/1525/1981 (H5N1)) at 100 mg/kg/day, po twice daily for 5 days administered 1 hr after infection relative to carboxymethyl cellulose", "assay_type": "functional, organism-based"}, "Mus musculus [3]": {"tested_on": "Mus musculus", "test": "Lowering of Arterial oxygen saturation decline in BALB/c mouse infected with influenza A virus (A/duck/Minnesota/1525/1981 (H5N1)) at 100 mg/kg/day, po twice daily for 5 days administered 1 hr after infection measured on day 11 relative to carboxymethyl cellulose", "assay_type": "functional", "outline": "(§1)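 Arterial oxygen saturation was measured by pulse oximeter, with the ear probe placed on the thigh and read after 30 s stabilization. Values were taken on day 11, 10 mice per group. Mice dead from infection were assigned 75%. Means were compared with CMC controls by t test.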"}, "Mus musculus [4]": {"tested_on": "Mus musculus", "test": "Effect on survival in BALB/c mouse infected with influenza A virus (A/duck/Minnesota/1525/1981 (H5N1)) at 600 mg/kg/day, po administered 24 hrs after infection relative to carboxymethyl cellulose", "assay_type": "functional, organism-based"}, "Mus musculus [5]": {"tested_on": "Mus musculus", "test": "Effect on survival of BALB/c mouse infected with influenza A virus (A/duck/Minnesota/1525/1981 (H5N1)) at 100 mg/kg/day, po once daily for 5 days administered 1 hr after infection relative to carboxymethyl cellulose", "assay_type": "functional, organism-based"}, "Mus musculus [6]": {"tested_on": "Mus musculus", "test": "Lowering of arterial oxygen saturation decline in BALB/c mouse infected with influenza A virus (A/duck/Minnesota/1525/1981 (H5N1)) at 300 mg/kg/day, po qid for 5 days administered 60 hrs after infection measured on day 11 relative to carboxymethyl cellulose", "assay_type": "functional"}, "Mus musculus [7]": {"tested_on": "Mus musculus", "test": "Effect on survival in BALB/c mouse infected with influenza A virus (A/duck/Minnesota/1525/1981 (H5N1)) at 300 mg/kg/day, po administered 4 hrs after infection relative to carboxymethyl cellulose", "assay_type": "functional, organism-based"}, "Influenza A virus [8]": {"tested_on": "Influenza A virus", "test": "Inhibition of Influenza A virus (A/gull/Pennsylvania/4175/83 (H5N1)) replication in MDCK cells by virus yield reduction assay", "assay_type": "functional"}, "Mus musculus [9]": {"tested_on": "Mus musculus", "test": "Lowering of arterial oxygen saturation decline in BALB/c mouse infected with influenza A virus (A/duck/Minnesota/1525/1981 (H5N1)) at 300 mg/kg/day, po qid for 5 days administered 24 hrs after infection measured on day 11 relative to carboxymethyl cellulose", "assay_type": "functional"}, "Mus musculus [10]": {"tested_on": "Mus musculus", "test": "Effect on survival of BALB/c mouse infected with influenza A virus (A/duck/Minnesota/1525/1981 (H5N1)) at 300 mg/kg/day, po once daily for 5 days administered 1 hr after infection relative to carboxymethyl cellulose", "assay_type": "functional, organism-based"}, "Mus musculus [11]": {"tested_on": "Mus musculus", "test": "Lowering of Arterial oxygen saturation decline in BALB/c mouse infected with influenza A virus (A/duck/Minnesota/1525/1981 (H5N1)) at 10 mg/kg/day, po twice daily for 5 days administered 1 hr after infection measured on day 11 relative to carboxymethyl cellulose", "assay_type": "functional", "outline": "as §1"}, "Mus musculus [12]": {"tested_on": "Mus musculus", "test": "Effect on survival in BALB/c mouse infected with influenza A virus (A/duck/Minnesota/1525/1981 (H5N1)) at 300 mg/kg/day, po administered 48 hrs after infection relative to carboxymethyl cellulose", "assay_type": "functional, organism-based"}, "Mus musculus [13]": {"tested_on": "Mus musculus", "test": "Inhibition of increase in lung weight of BALB/c mouse infected with influenza A virus (A/duck/Minnesota/1525/1981 (H5N1)) at 100 mg/kg/day, po qid for 5 days administered 1 hr after infection measured on day 6 relative to carboxymethyl cellulose", "assay_type": "functional"}, "Mus musculus [14]": {"tested_on": "Mus musculus", "test": "Inhibition of increase in lung weight of BALB/c mouse infected with influenza A virus (A/duck/Minnesota/1525/1981 (H5N1)) at 33 mg/kg/day, po qid for 5 days administered 1 hr after infection measured on day 6 relative to carboxymethyl cellulose", "assay_type": "functional"}, "Mus musculus [15]": {"tested_on": "Mus musculus", "test": "Effect on survival in BALB/c mouse infected with influenza A virus (A/duck/Minnesota/1525/1981 (H5N1)) at 600 mg/kg/day, po administered 12 hrs after infection relative to carboxymethyl cellulose", "assay_type": "functional, organism-based"}, "Mus musculus [16]": {"tested_on": "Mus musculus", "test": "Lowering of arterial oxygen saturation decline in BALB/c mouse infected with influenza A virus (A/duck/Minnesota/1525/1981 (H5N1)) at 100 mg/kg/day, po once daily for 5 days administered 1 hr after infection measured on day 11 relative to carboxymethyl cellulose", "assay_type": "functional"}, "Mus musculus [17]": {"tested_on": "Mus musculus", "test": "Effect on survival of BALB/c mouse infected with influenza A virus (A/duck/Minnesota/1525/1981 (H5N1)) at 100 mg/kg/day, po qid for 5 days administered 1 hr after infection relative to carboxymethyl cellulose", "assay_type": "functional, organism-based"}, "Mus musculus [18]": {"tested_on": "Mus musculus", "test": "Lowering of Arterial oxygen saturation decline in BALB/c mouse infected with influenza A virus (A/duck/Minnesota/1525/1981 (H5N1)) at 300 mg/kg/day, po twice daily for 5 days administered 1 hr after infection measured on day 11 relative to carboxymethyl cellulose", "assay_type": "functional"}, "Mus musculus [19]": {"tested_on": "Mus musculus", "test": "Lowering of Arterial oxygen saturation decline in BALB/c mouse infected with influenza A virus (A/duck/Minnesota/1525/1981 (H5N1)) at 300 mg/kg/day, po qid for 5 days administered 1 hr after infection measured on day 11 relative to carboxymethyl cellulose", "assay_type": "functional", "outline": "as §1"}, "Mus musculus [20]": {"tested_on": "Mus musculus", "test": "Lowering of Arterial oxygen saturation decline in BALB/c mouse infected with influenza A virus (A/duck/Minnesota/1525/1981 (H5N1)) at 30 mg/kg/day, po twice daily for 5 days administered 1 hr after infection measured on day 11 relative to carboxymethyl cellulose", "assay_type": "functional", "outline": "as §1"}, "Mus musculus [21]": {"tested_on": "Mus musculus", "test": "Effect on survival of BALB/c mouse infected with influenza A virus (A/duck/Minnesota/1525/1981 (H5N1)) at 33 mg/kg/day, po qid for 5 days administered 1 hr after infection relative to carboxymethyl cellulose", "assay_type": "functional, organism-based"}, "Mus musculus [22]": {"tested_on": "Mus musculus", "test": "Effect on survival of BALB/c mouse infected with influenza A virus (A/duck/Minnesota/1525/1981 (H5N1)) at 300 mg/kg/day, po qid for 5 days administered 36 hrs after infection relative to carboxymethyl cellulose", "assay_type": "functional, organism-based"}}, "note": "Activity calls are given as the source filed them. No cut-off for these calls is given here.", "data": [{"smiles": "NC(=O)c1nc(F)cnc1O", "note": "[FAVIPIRAVIR]", "values": [{"measurement": "EC90", "setting": "Influenza A virus [1]", "result": 2.6, "unit": "µM"}, {"measurement": "Activity", "setting": "Mus musculus [2]", "result": "Active"}, {"measurement": "Activity", "setting": "Mus musculus [3]", "result": 84.2, "unit": "%"}, {"measurement": "Activity", "setting": "Mus musculus [4]", "result": "Active"}, {"measurement": "Activity", "setting": "Mus musculus [5]", "result": "Active"}, {"measurement": "Activity", "setting": "Mus musculus [6]", "result": 84.6, "unit": "%"}, {"measurement": "Activity", "setting": "Mus musculus [7]", "result": "Active"}, {"measurement": "EC90", "setting": "Influenza A virus [8]", "result": 7.7, "unit": "µM"}, {"measurement": "Activity", "setting": "Mus musculus [9]", "result": 85.3, "unit": "%"}, {"measurement": "Activity", "setting": "Mus musculus [10]", "result": "Active"}, {"measurement": "Activity", "setting": "Mus musculus [11]", "result": 75.5, "unit": "%"}, {"measurement": "Activity", "setting": "Mus musculus [12]", "result": "Active"}, {"measurement": "Activity", "setting": "Mus musculus [13]", "result": 140, "unit": "mg"}, {"measurement": "Activity", "setting": "Mus musculus [14]", "result": 217, "unit": "mg"}, {"measurement": "Activity", "setting": "Mus musculus [15]", "result": "Active"}, {"measurement": "Activity", "setting": "Mus musculus [16]", "result": 80.8, "unit": "%"}, {"measurement": "Activity", "setting": "Mus musculus [17]", "result": "Active"}, {"measurement": "Activity", "setting": "Mus musculus [18]", "result": 86.9, "unit": "%"}, {"measurement": "Activity", "setting": "Mus musculus [19]", "result": 88.6, "unit": "%"}, {"measurement": "Activity", "setting": "Mus musculus [20]", "result": 79.8, "unit": "%"}, {"measurement": "Activity", "setting": "Mus musculus [21]", "result": "Active"}, {"measurement": "Activity", "setting": "Mus musculus [22]", "result": "Active"}]}]}
